Measurements from ChEMBL document CHEMBL2016445, “Discovery of a novel class of potent and orally bioavailable sphingosine 1-phosphate receptor 1 antagonists” (J Med Chem, 2012).

How the values were obtained:
[1] = target: T1, Sphingosine 1-phosphate receptor 1 (Homo sapiens, UniProt P21453); assay: Antagonist activity at S1P1 receptor expressed in HEK293 cells assessed as inhibition of S1P-induced cAMP response after 90 mins by spectrophotometry; format: functional, cell-based
[2] = target: T1, Sphingosine 1-phosphate receptor 1; assay: Antagonist activity at S1P1 receptor expressed in HEK293 cells assessed as inhibition of S1P-induced tango beta-arrestin recruitment preincubated for 30 mins prior S1P addition measured after 16 to 18 hrs by luciferase reporter gene assay; format: functional, cell-based
[3] = target: Sphingosine 1-phosphate receptor 2 (Homo sapiens, UniProt O95136); assay: Antagonist activity at S1P2 receptor expressed in HEK293 cells assessed as inhibition of S1P-induced tango beta-arrestin recruitment preincubated for 30 mins prior S1P addition measured after 16 to 18 hrs by luciferase reporter gene assay; format: functional, cell-based
[4] = target: Sphingosine 1-phosphate receptor 3 (Homo sapiens, UniProt Q99500); assay: Antagonist activity at S1P3 receptor expressed in HEK293 cells assessed as inhibition of S1P-induced tango beta-arrestin recruitment preincubated for 30 mins prior S1P addition measured after 16 to 18 hrs by luciferase reporter gene assay; format: functional, cell-based
[5] = Drug uptake in nu/nu homozygous mouse plasma at 100 mg/kg, po after 1 hr by HPLC/MS/MS analysis; format: ADME, organism-based; set-up: dose 100 mg/kg, route oral
How it was run: (§1)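 Female Nu/Nu mice (~8 wk, 20-22 g) given a single 100 mpk oral dose at 10 mL/kg. Vehicles: 10% EtOH/45% or 40% PEG400/water + 1 molar equiv HCl, 10% EtOH/40% PEG400/20% Captisol + HCl, or 10% NMP/90% corn oil. Heparinized blood collected 1 and 4 h post-dose; plasma analysed by HPLC/MS/MS.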

[6] = Drug uptake in nu/nu homozygous mouse plasma at 100 mg/kg, po after 4 hrs by HPLC/MS/MS analysis; format: ADME, organism-based; set-up: dose 100 mg/kg, route oral; how it was run: as §1
[7] = Metabolic stability of the compound in mouse liver microsomes assessed as compound oxidation measuring disappearance of compound at 15 uM after 30 mins by LC/MS/MS analysis; format: ADME, Microsome; conditions: read-out: Drug degradation
How it was run: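 Incubated in duplicate for 30 min at 37 °C: 15 µM compound, 0.15% DMSO, 0.5 mg/mL mouse liver microsomes, 1 mM NADPH, 100 mM potassium phosphate pH 7.4. Stopped with acetonitrile containing 0.1% formic acid. Parent remaining measured by LC/MS/MS; disappearance calculated relative to no-NADPH controls.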

[8] = Drug uptake in nu/nu homozygous mouse plasma at 100 mg/kg, po as a solution of 10% EtOH/40% PEG400/20% Captisol/water + 1:1 HCl after 1 hr by HPLC/MS/MS analysis; format: ADME, organism-based; set-up: dose 100 mg/kg, route oral; how it was run: as §1
[9] = Drug uptake in nu/nu homozygous mouse plasma at 100 mg/kg, po as a solution of 10% EtOH/40% PEG400/20% Captisol/water + 1:1 HCl after 4 hrs by HPLC/MS/MS analysis; format: ADME, organism-based; set-up: dose 100 mg/kg, route oral; how it was run: as §1
[10] = Drug uptake in nu/nu homozygous mouse plasma at 100 mg/kg, po as a suspension in 10% NMP/corn oil after 4 hrs by HPLC/MS/MS analysis; format: ADME, organism-based; set-up: dose 100 mg/kg, route oral; how it was run: as §1
[11] = Drug uptake in nu/nu homozygous mouse plasma at 100 mg/kg, po as a suspension in 10% NMP/corn oil after 24 hrs by HPLC/MS/MS analysis; format: ADME, organism-based; set-up: dose 100 mg/kg, route oral
Cytochrome P450 2C9 = Cytochrome P450 2C9 (Homo sapiens, UniProt P11712); assay: Inhibition of human CYP2C9 using tolbutamide as substrate by LC/MS/MS analysis; format: ADME
How it was run: (§2)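 Pooled human liver microsomes in 100 mM potassium phosphate, pH 7.4, at 37 °C with 1000 µM NADPH for 15 min. Microsomes 0.15 mg/mL for CYP2C9 and CYP2D6, 0.25 mg/mL for CYP3A4. Inhibitor tested at six concentrations (0.2–50 µM). Reactions quenched with acetonitrile; metabolite measured by LC/MS/MS; IC50 from 4-parameter sigmoidal fit.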

Cytochrome P450 2D6 = Cytochrome P450 2D6 (Homo sapiens, UniProt P10635); assay: Inhibition of human CYP2D6 using bufuralol as substrate by LC/MS/MS analysis; format: ADME; how it was run: as §2
Cytochrome P450 3A4 = Cytochrome P450 3A4 (Homo sapiens, UniProt P08684); assay: Inhibition of human CYP3A4 using testosterone as substrate by LC/MS/MS analysis; format: ADME; how it was run: as §2
[12] = Cmax in overnight fasted CD Sprague-Dawley rat at 3 mg/kg, po by HPLC/MS/MS analysis; format: ADME, organism-based; set-up: dose 3 mg/kg, route oral; conditions: in vivo
How it was run: (§3)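 Female Sprague-Dawley CD rats (9-10 wk, 201-225 g), fasted overnight and fed again 4 h post-dose. Given 3 mpk orally as a solution in EtOH/PEG400/water (5:45:50), n=4. Jugular-catheter blood drawn into heparin at 0.08-144 h (15 time points). Plasma assayed by HPLC/MS/MS; parameters from non-compartmental analysis.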

[13] = Half life in overnight fasted CD Sprague-Dawley rat at 3 mg/kg, po by HPLC/MS/MS analysis; format: ADME, organism-based; set-up: dose 3 mg/kg, route oral; conditions: in vivo; how it was run: as §3
[14] = AUC (0 to infinity) in overnight fasted CD Sprague-Dawley rat at 3 mg/kg, po by HPLC/MS/MS analysis; format: ADME, organism-based; set-up: dose 3 mg/kg, route oral, time infinity; conditions: plasma; how it was run: as §3
[15] = Oral bioavailability in overnight fasted CD Sprague-Dawley rat at 3 mg/kg by HPLC/MS/MS analysis; format: ADME, organism-based; conditions: in vivo
[16] = Cmax in overnight fasted beagle dog at 3 mg/kg, po by HPLC/MS/MS analysis; format: ADME, organism-based, Canis lupus familiaris; set-up: dose 3 mg/kg, route oral; conditions: in vivo
How it was run: (§4)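 Male beagle dogs fasted overnight and fed again 4 h post-dose; groups of 3. Study design covered 3 mpk IV and PO. Oral dose by gavage at 3 mpk in EtOH/PEG400/water (5:45:50). K-EDTA blood taken pre-dose and at 0.08-48 h. Plasma assayed by HPLC/MS/MS; non-compartmental PK parameters.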

[17] = Half life in overnight fasted beagle dog at 3 mg/kg, po by HPLC/MS/MS analysis; format: ADME, organism-based, Canis lupus familiaris; set-up: dose 3 mg/kg, route oral; conditions: in vivo; how it was run: as §4
[18] = AUC (0 to infinity) in overnight fasted beagle dog at 3 mg/kg, po by HPLC/MS/MS analysis; format: ADME, organism-based, Canis lupus familiaris; set-up: time infinity, dose 3 mg/kg, route oral; conditions: plasma; how it was run: as §4
[19] = Oral bioavailability in overnight fasted beagle dog at 3 mg/kg by HPLC/MS/MS analysis; format: ADME, organism-based, Canis lupus familiaris; conditions: in vivo; how it was run: as §4
[20] = Cmax in overnight fasted cynomolgus monkey at 3 mg/kg, po by HPLC/MS/MS analysis; format: ADME, organism-based, Macaca fascicularis; set-up: dose 3 mg/kg, route oral; conditions: in vivo
How it was run: (§5)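 Male cynomolgus monkeys fasted overnight and fed again 4 h post-dose; groups of 3. Dosed 3 mpk intravenously and by oral gavage as a solution in EtOH/PEG400/water (5:45:50). K-EDTA blood taken pre-dose and at 0.08-48 h. Plasma assayed by HPLC/MS/MS; non-compartmental analysis.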

[21] = Half life in overnight fasted cynomolgus monkey at 3 mg/kg, po by HPLC/MS/MS analysis; format: ADME, organism-based, Macaca fascicularis; set-up: dose 3 mg/kg, route oral; conditions: in vivo; how it was run: as §5
[22] = AUC (0 to infinity) in overnight fasted cynomolgus monkey at 3 mg/kg, po by HPLC/MS/MS analysis; format: ADME, organism-based, Macaca fascicularis; set-up: time infinity, dose 3 mg/kg, route oral; conditions: plasma; how it was run: as §5
[23] = Oral bioavailability in overnight fasted cynomolgus monkey at 3 mg/kg by HPLC/MS/MS analysis; format: ADME, organism-based, Macaca fascicularis; conditions: in vivo; how it was run: as §5
[24] = Antitumor activity against human MDA-MB-231T cells xenografted in athymic nude mouse assessed as tumor growth inhibition at 100 mg/kg, po qd for 14 days post implantation measured for 14 days; format: functional; conditions: 336 h, read-out: TGI
How it was run: (§6)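 MDA-MB-231T cells grown in DMEM with 10% FBS. 1 x 10⁶ cells in ice-cold HBSS implanted into the mammary fat pad of female athymic nude (NCr) mice, 5-8 wk. Daily oral dosing at 10 mL/kg, solutions made fresh daily. Tumor weight measured twice weekly; TGI calculated against vehicle and staging-day weights; 2-tailed t-test, p<0.05.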

[25] = Antitumor activity against human MDA-MB-231T cells xenografted in athymic nude mouse assessed as tumor growth inhibition at 300 mg/kg, po qd for 14 days post implantation measured for 14 days; format: functional; conditions: 336 h, read-out: TGI; how it was run: as §6
Mus musculus = assay: Toxicity in athymic nude mouse xenografted with human MDA-MB-231T cells assessed as body weight loss at 300 mg/kg, po qd for 14 days post implantation measured for 14 days; format: organism-based; set-up: dose 300 mg/kg, route oral; conditions: in vivo, 336 h
How it was run: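 Female NCr athymic nude mice bearing mammary fat pad MDA-MB-231T tumors (1 x 10⁶ cells). Dosed orally once daily at 10 mL/kg from fresh solutions. Body weights recorded daily; clinical signs and survival monitored daily.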

[26] = Drug uptake in nu/nu homozygous mouse plasma at 100 mg/kg, po as a solution in 10% EtOH/45% PEG400/water + 1:1 HCl after 1 hr by HPLC/MS/MS analysis; format: ADME, organism-based; set-up: dose 100 mg/kg, route oral; how it was run: as §1
[27] = Drug uptake in nu/nu homozygous mouse plasma at 100 mg/kg, po as a solution in 10% EtOH/45% PEG400/water + 1:1 HCl after 4 hrs by HPLC/MS/MS analysis; format: ADME, organism-based; set-up: dose 100 mg/kg, route oral; how it was run: as §1

T1 sequence (P21453 whole entry): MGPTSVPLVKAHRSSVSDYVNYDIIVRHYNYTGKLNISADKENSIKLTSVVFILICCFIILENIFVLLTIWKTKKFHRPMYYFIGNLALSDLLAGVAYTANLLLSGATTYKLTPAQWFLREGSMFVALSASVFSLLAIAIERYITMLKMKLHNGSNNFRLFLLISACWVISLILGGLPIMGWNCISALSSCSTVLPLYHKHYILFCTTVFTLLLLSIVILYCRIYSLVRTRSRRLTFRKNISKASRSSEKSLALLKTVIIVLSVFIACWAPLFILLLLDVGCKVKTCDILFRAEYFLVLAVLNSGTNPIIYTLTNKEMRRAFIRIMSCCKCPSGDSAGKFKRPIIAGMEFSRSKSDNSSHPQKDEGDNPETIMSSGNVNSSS
Sequence of Sphingosine 1-phosphate receptor 2 (O95136 whole entry): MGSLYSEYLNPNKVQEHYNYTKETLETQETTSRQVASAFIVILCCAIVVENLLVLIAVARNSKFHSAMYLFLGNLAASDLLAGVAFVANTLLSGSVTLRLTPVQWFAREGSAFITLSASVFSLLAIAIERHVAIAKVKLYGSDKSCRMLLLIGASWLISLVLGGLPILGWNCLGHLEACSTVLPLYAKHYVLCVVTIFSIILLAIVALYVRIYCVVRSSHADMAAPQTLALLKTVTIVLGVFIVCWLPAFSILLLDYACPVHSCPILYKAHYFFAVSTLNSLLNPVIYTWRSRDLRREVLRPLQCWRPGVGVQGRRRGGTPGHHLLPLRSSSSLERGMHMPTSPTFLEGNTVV
Sequence of Sphingosine 1-phosphate receptor 3 (Q99500 whole entry): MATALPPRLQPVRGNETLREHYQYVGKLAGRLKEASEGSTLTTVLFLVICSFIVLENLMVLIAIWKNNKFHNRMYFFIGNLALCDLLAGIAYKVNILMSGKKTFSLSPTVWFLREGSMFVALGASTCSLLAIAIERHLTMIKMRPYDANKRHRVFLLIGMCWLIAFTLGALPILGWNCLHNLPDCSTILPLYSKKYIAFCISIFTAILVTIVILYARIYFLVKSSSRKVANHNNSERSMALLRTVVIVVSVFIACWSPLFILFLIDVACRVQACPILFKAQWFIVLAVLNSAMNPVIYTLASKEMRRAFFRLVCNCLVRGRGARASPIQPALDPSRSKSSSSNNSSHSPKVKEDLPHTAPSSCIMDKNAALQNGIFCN
Sequence of Cytochrome P450 2C9 (P11712 whole entry): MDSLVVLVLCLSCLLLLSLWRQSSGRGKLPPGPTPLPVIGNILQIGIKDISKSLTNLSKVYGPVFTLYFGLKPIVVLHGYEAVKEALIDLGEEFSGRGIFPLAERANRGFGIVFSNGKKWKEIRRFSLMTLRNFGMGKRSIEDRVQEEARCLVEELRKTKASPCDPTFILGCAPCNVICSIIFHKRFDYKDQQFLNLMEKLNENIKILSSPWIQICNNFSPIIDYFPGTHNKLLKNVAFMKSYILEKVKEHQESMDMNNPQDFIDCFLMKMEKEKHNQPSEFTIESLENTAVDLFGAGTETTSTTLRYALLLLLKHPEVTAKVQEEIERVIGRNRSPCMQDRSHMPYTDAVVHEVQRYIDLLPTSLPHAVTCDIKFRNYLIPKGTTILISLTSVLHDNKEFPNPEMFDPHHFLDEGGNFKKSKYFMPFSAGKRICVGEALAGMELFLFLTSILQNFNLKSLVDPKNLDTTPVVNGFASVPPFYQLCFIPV
Sequence of Cytochrome P450 3A4 (P08684 whole entry): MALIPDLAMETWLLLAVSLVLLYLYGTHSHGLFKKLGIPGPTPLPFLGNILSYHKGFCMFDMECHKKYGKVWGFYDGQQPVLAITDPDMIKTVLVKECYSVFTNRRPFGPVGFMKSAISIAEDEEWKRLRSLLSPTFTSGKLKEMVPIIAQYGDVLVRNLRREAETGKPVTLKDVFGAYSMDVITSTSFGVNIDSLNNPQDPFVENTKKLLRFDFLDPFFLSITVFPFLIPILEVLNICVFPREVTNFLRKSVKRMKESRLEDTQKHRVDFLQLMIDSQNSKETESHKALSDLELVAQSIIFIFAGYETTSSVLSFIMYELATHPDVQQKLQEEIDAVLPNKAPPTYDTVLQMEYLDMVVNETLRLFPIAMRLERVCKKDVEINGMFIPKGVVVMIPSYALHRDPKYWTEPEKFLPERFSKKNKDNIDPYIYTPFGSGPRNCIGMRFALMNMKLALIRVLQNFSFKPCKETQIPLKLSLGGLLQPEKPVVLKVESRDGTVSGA
Sequence of Cytochrome P450 2D6 (P10635 whole entry): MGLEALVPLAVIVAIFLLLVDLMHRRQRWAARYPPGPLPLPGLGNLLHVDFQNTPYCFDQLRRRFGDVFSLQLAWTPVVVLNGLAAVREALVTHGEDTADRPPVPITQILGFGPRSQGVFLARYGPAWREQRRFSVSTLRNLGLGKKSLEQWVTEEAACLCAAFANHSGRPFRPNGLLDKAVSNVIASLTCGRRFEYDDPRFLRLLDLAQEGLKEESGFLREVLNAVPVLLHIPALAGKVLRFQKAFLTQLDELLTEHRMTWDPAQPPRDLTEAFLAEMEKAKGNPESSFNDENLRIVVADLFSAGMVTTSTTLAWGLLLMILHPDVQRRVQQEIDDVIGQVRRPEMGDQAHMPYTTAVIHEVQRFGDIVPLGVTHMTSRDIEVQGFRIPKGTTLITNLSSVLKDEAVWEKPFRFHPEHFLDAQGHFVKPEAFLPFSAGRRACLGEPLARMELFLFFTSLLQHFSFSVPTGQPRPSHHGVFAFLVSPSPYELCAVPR

## CN(CC(=O)NC(COCc1ccccc1)C(=O)Nc1ccc(Oc2ccccc2)cc1)C(=O)c1ccccc1 (racemic)
[1]
  IC50: 0.718 µM
[2]
  IC50: 2.8 µM
[3]
  IC50: > 10 µM
[4]
  IC50: > 10 µM
[5]
  concentration at 1 h: < 0.019 µM
[6]
  concentration at 4 h: < 0.019 µM
[7]
  metabolised at 0.5 h, 15 µM: 89%

## O=C(Cc1c[nH]cn1)N[C@@H](COCc1ccccc1)c1nc2cc(Oc3ccc(F)cc3)ccc2[nH]1
[1]
  IC50: 0.239 µM
[8]
  concentration at 1 h: 18.7 µM
[9]
  concentration at 4 h: 2.7 µM

## O=C(Nc1ccc(Oc2ccc(F)cc2)cc1)[C@@H]1C[C@@H](Cc2ccc(F)cc2)CN1C(=O)Cn1ccnn1
[1]
  IC50: 0.0058 µM
[2]
  IC50: 0.026 µM
[3]
  IC50: > 10 µM
[4]
  IC50: > 10 µM
[10]
  concentration at 4 h: 16.7 µM
[11]
  concentration at 24 h: 4.7 µM
Cytochrome P450 2C9
  IC50: 17.3 µM
Cytochrome P450 2D6
  IC50: 20.3 µM
Cytochrome P450 3A4
  IC50: > 20 µM
[12]
  Cmax: 3.2 µM
[13]
  half-life: 22.5 h
[14]
  AUC(0-inf): 108 µM·h
[15]
  bioavailability: 76.4%
[16]
  Cmax: 5.4 µM
[17]
  half-life: 34 h
[18]
  AUC(0-inf): 108 µM·h
[19]
  bioavailability: 99.9%
[20]
  Cmax: 1.5 µM
[21]
  half-life: 6.4 h
[22]
  AUC(0-inf): 16.7 µM·h
[23]
  bioavailability: 45.7%
[24]
  inhibition in vivo at 100 mg/kg: 43%

## O=C(Cc1cnc[nH]1)N[C@@H](COCc1ccccc1)C(=O)Nc1ccc(Oc2ccc(Cl)cc2)cc1
[1]
  IC50: 0.032 µM
[2]
  IC50: 0.221 µM
[3]
  IC50: > 10 µM
[4]
  IC50: > 10 µM
[7]
  metabolised at 0.5 h, 15 µM: 9%
[25]
  inhibition in vivo at 300 mg/kg: 45%
Mus musculus
  Activity: Non-toxic
[26]
  concentration at 1 h: 11 µM
[27]
  concentration at 4 h: 11 µM
